{
  "source": "ChEMBL document CHEMBL3525997",
  "about": "“Debrisoquine metabolism and CYP2D expression in marmoset liver microsomes” (Drug Metab Dispos, 2012)",
  "type_in_all_cases": "ADME, Callithrix jacchus",
  "key": {"[1]": {"test": "Drug metabolism in marmoset liver microsomes assessed as metabolite MF-3 formation at 500 uM after 120 mins by LC/MS/MS analysis", "details": "2 h", "summary_of_the_method": "(§1)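 Pooled male marmoset liver microsomes (5 mg/ml, batch 1) incubated with [14C]debrisoquine 500 µM, NADPH 6 mM, Tris-HCl 50 mM pH 7.69, 37°C, 120 min. Protein precipitated, supernatant injected on C18 reversed-phase HPLC with 10 mM TFA/acetonitrile linear gradient over 40 min. Detection by UV at 211 nm, radioactivity flow detector, and ESI+ LC-MS/MS with product ion spectra.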"}, "[2]": {"test": "Drug metabolism in marmoset liver microsomes assessed as metabolite MF-1 formation at 500 uM after 120 mins by radio-HPLC chromatography", "details": "2 h", "summary_of_the_method": "as §1"}, "[3]": {"test": "Drug metabolism in marmoset liver microsomes assessed as 4-hydroxydebrisoquine formation at 500 uM after 120 mins by LC/MS/MS analysis", "details": "2 h", "summary_of_the_method": "as §1"}, "[4]": {"test": "Drug metabolism in marmoset liver microsomes assessed as metabolite MF-1 formation at 500 uM after 120 mins by LC/MS/MS analysis", "details": "2 h", "summary_of_the_method": "as §1"}, "[5]": {"test": "Drug metabolism in marmoset liver microsomes assessed as 4-hydroxydebrisoquine formation at 500 uM after 120 mins by radio-HPLC chromatography", "details": "2 h", "summary_of_the_method": "as §1"}, "[6]": {"test": "Drug metabolism in marmoset liver microsomes assessed as metabolite MF-3 formation at 500 uM after 120 mins by radio-HPLC chromatography", "details": "2 h", "summary_of_the_method": "as §1"}, "[7]": {"test": "Drug metabolism in marmoset liver microsomes treated with [14C]debrisoquine at 500 uM after 180 mins by NMR analysis", "details": "3 h", "summary_of_the_method": "(§2)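 Large-scale incubation to generate metabolites for structural identification. Pooled marmoset liver microsomal protein 4 mg/ml (batch 1), 6 mM NADPH, 50 mM Tris-HCl pH 7.69, total 35 ml. Reaction started with [14C]debrisoquine to a final concentration of 500 µM and incubated for 180 min.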"}, "[8]": {"test": "Drug metabolism in marmoset liver microsomes assessed as 7-hydroxydebrisoquine formation at 500 uM after 180 mins by NMR analysis", "details": "3 h", "summary_of_the_method": "as §2"}, "[9]": {"test": "Drug metabolism in marmoset liver microsomes assessed as 6-hydroxydebrisoquine formation at 500 uM after 180 mins by NMR analysis", "details": "3 h", "summary_of_the_method": "as §2"}, "[10]": {"test": "Drug metabolism in marmoset liver microsomes assessed as 4-hydroxydebrisoquine formation at 500 uM after 180 mins by NMR analysis", "details": "3 h", "summary_of_the_method": "as §2"}, "[11]": {"test": "Drug metabolism in marmoset liver microsomes assessed as 5-hydroxydebrisoquine formation at 500 uM after 180 mins by NMR analysis", "details": "3 h", "summary_of_the_method": "as §2"}, "[12]": {"test": "Drug metabolism in marmoset liver microsomes assessed as 8-hydroxydebrisoquine formation at 500 uM after 180 mins by NMR analysis", "details": "3 h", "summary_of_the_method": "as §2"}, "[13]": {"test": "Drug metabolism in marmoset liver microsomes assessed as 6,7-hydroxydebrisoquine formation at 500 uM after 180 mins by NMR analysis", "details": "3 h", "summary_of_the_method": "as §2"}, "[14]": {"test": "Drug metabolism in marmoset liver microsomes treated with [14C]debrisoquine at 500 uM after 120 mins by radio-HPLC chromatography", "details": "2 h", "summary_of_the_method": "as §1"}, "[15]": {"test": "Drug metabolism in marmoset liver microsomes treated with [14C]debrisoquine at 500 uM after 120 mins by LC/MS/MS analysis", "details": "2 h", "summary_of_the_method": "as §1"}},
  "data": [
    {"molecule": "N=[14C](N)N1CCc2ccccc2C1", "values": [
      {"measurement": "Drug metabolism", "setting": "[1]", "value": "metabolite_detected"},
      {"measurement": "Drug metabolism", "setting": "[2]", "value": "metabolite_detected"},
      {"measurement": "Drug metabolism", "setting": "[3]", "value": "metabolite_detected"},
      {"measurement": "Drug metabolism", "setting": "[4]", "value": "metabolite_detected"},
      {"measurement": "Drug metabolism", "setting": "[5]", "value": "metabolite_detected"},
      {"measurement": "Drug metabolism", "setting": "[6]", "value": "metabolite_detected"}
    ]},
    {"molecule": "N=C(N)N1CCc2ccc(O)cc2C1", "values": [
      {"measurement": "Drug metabolism", "setting": "[7]", "value": "metabolite_detected"}
    ]},
    {"molecule": "N=C(N)N1CCc2cc(O)c(O)cc2C1", "values": [
      {"measurement": "Drug metabolism", "setting": "[7]", "value": "metabolite_detected"}
    ]},
    {"molecule": "N=C(N)N1CCc2cc(O)ccc2C1", "values": [
      {"measurement": "Drug metabolism", "setting": "[7]", "value": "metabolite_detected"}
    ]},
    {"molecule": "N=C(N)N1CCc2ccccc2C1.O=S(=O)(O)O", "values": [
      {"measurement": "Drug metabolism", "setting": "[8]", "value": "metabolite_detected"},
      {"measurement": "Drug metabolism", "setting": "[9]", "value": "metabolite_detected"},
      {"measurement": "Drug metabolism", "setting": "[10]", "value": "metabolite_detected"},
      {"measurement": "Drug metabolism", "setting": "[11]", "value": "metabolite_detected"},
      {"measurement": "Drug metabolism", "setting": "[12]", "value": "metabolite_detected"},
      {"measurement": "Drug metabolism", "setting": "[13]", "value": "metabolite_detected"}
    ]},
    {"molecule": "N=C(N)N1Cc2ccccc2C(O)C1", "note": "(stereo not given)", "values": [
      {"measurement": "Drug metabolism", "setting": "[14]", "value": "metabolite_detected"},
      {"measurement": "Drug metabolism", "setting": "[15]", "value": "metabolite_detected"},
      {"measurement": "Drug metabolism", "setting": "[7]", "value": "metabolite_detected"}
    ]},
    {"molecule": "N=C(N)N1CCc2c(O)cccc2C1", "values": [
      {"measurement": "Drug metabolism", "setting": "[7]", "value": "metabolite_detected"}
    ]},
    {"molecule": "N=C(N)N1CCc2cccc(O)c2C1", "values": [
      {"measurement": "Drug metabolism", "setting": "[7]", "value": "metabolite_detected"}
    ]}
  ]
}
